Here are results for 23 molecules from ChEMBL document CHEMBL1142740, “Pyrroloquinolone PDE5 inhibitors with improved pharmaceutical profiles for clinical studies on erectile dysfunction” (J Med Chem, 2005).

Data set [1] in a line: Oral bioavailability in monkey was determined. The format is ADME, organism-based. Conditions: cercopithecidae, in vivo. In outline: (§1)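 Male Sprague-Dawley rats, male beagle dogs and male rhesus monkeys, three per group. The oral arm received 30 mg/kg in 0.5% methylcellulose; the iv arm received 3.0 mg/kg in 20% HPBCD. Blood was drawn at 0, 0.5, 1, 2, 4, 6 and 24 h, and plasma drug was quantified by LC/MS. Bioavailability is reported as value and standard deviation.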

In data set [2] the target is T1, cGMP-specific 3',5'-cyclic phosphodiesterase (Rattus norvegicus, UniProt O54735). Nature of the data set: Inhibition of phosphodiesterase 5 in rat fetal lung fibroblast (RFL-6) cells. The format is cell-based.
For data set [3], the system named is Canis familiaris. Nature of the data set: Effect on intracavernosal pressure after i.v. administration in electrically stimulated dogs. As to conditions: Canis lupus familiaris, iv. In kind it is functional.
The test system of data set [4] is RFL-6. Nature of the data set: Ratio of inhibitory constant against phosphodiesterase 4 and phosphodiesterase 5 in rat fetal lung fibroblast (RFL-6) cells. In kind it is cell-based.
Data set [5] relates to RFL-6. Nature of the data set: Ratio of inhibitory constant against phosphodiesterase 3 and phosphodiesterase 5 in rat fetal lung fibroblast (RFL-6) cells. In kind it is cell-based.
Data set [6] concerns RFL-6. Nature of the data set: Ratio of inhibitory constant against rod phosphodiesterase 6 and phosphodiesterase 5 in rat fetal lung fibroblast (RFL-6) cells. In kind it is cell-based.
Data set [7] deals with RFL-6. Nature of the data set: Ratio of inhibitory constant against phosphodiesterase 1 and phosphodiesterase 5 in rat fetal lung fibroblast (RFL-6) cells. The format is cell-based.
The subject of data set [8] is RFL-6. Nature of the data set: Ratio of inhibitory constant against cone phosphodiesterase 6 and phosphodiesterase 5 in rat fetal lung fibroblast (RFL-6) cells. The format is cell-based.
Data set [9] in a line: Oral bioavailability in dog. In kind it is ADME, organism-based, Canis lupus familiaris. Conditions: in vivo. In outline:
as §1

Data set [10] relates to RFL-6. Nature of the data set: Ratio of inhibitory constant against phosphodiesterase 2 and phosphodiesterase 5 in rat fetal lung fibroblast (RFL-6) cells. The format is cell-based.
A short description of data set [11]: (§2) Oral bioavailability in rat. In kind it is ADME, organism-based. Conditions: in vivo. The method in brief: as §1
Data set [12] deals with RFL-6. Nature of the data set: Ratio of binding affinity towards phosphodiesterase 4 and phosphodiesterase 5 in rat fetal lung fibroblast (RFL-6) cells. The format is cell-based.
Data set [13] deals with cGMP-specific 3',5'-cyclic phosphodiesterase (Rattus norvegicus) (UniProt O54735). Nature of the data set: pKa value for phosphodiesterase 5 in rat fetal lung fibroblast (RFL-6) cells. The format is functional, cell-based.
Data set [14] is described as follows: as §2. The format is ADME, organism-based. As to conditions: in vivo. The method in brief:
as §1
This is another data set of the same source.

For data set [15], the target named is cGMP-specific 3',5'-cyclic phosphodiesterase (Rattus norvegicus) (UniProt O54735). Conditions: RFL-6.
The target of data set [16] is T1, cGMP-specific 3',5'-cyclic phosphodiesterase. Nature of the data set: Inhibitory concentration against phosphodiesterase 5 in rat fetal lung fibroblast (RFL-6) cells. The format is cell-based.

Structures are written as SMILES.

For orientation: bioavailability means the share of a dose that reaches the circulation, judged against a reference dose that is usually intravenous. One may read the Ki as a measure of affinity in units of concentration, obtained from inhibition or displacement. For orientation: ED50 means the midpoint of the dose-response relation. One may read the IC50 as the concentration at which inhibition is half-maximal.

In the case of `Oc1c2c(nc3ccccc13)[C@@H](c1ccc3c(c1)CCO3)N(c1ccccn1)C2`, the results for the bioavailability in [1] and in data set [9] were 40% and 69%, respectively. Also, the Ki in data set [2] was found to be 0.12 nM. This molecule came in with an ED50 in data set [3] of 9.85 µg/kg. The Selectivity in [4] is above 2500; in data set [5] it was above 15000; in data set [6], 173; in data set [7], above 15000; in [8] it was 106; in data set [10], above 15000.

As to `Oc1c2c(nc3ccccc13)C(c1ccc3c(c1)CCO3)N(c1ccc(-c3ccccn3)nc1)C2` (stereo unspecified), in data set [2], the Ki stood at 6.43 nM. Moreover, the Selectivity in data set [4] is above 2500; in [5], above 15000; in data set [7], above 15000; in data set [10], above 15000.

In data set [2], `Oc1c2c(nc3ccccc13)C(c1ccc3occc3c1)N(c1ncc(-c3ccccn3)cn1)C2` (stereo unspecified) showed a Ki of 0.19 nM. The Selectivity in [4] was 2500; in data set [5], above 15000; in data set [6], 22.6; in data set [7], 15000; in data set [8], 22.3; in data set [10], above 15000.

With `Oc1c2c(nc3ccccc13)C(c1ccc3c(c1)CCO3)N(c1ccc(-c3ccccn3)cn1)C2` (stereo unspecified), the Ki in data set [2] stood at 0.15 nM. Besides, in data set [11], the bioavailability came to 39%. For the same molecule, the Selectivity in data set [4] was above 2500; in data set [5] it was above 15000; in data set [6], 93; in data set [7], above 15000; in [8], 69.2; in data set [10], above 15000.

Molecule `Cn1cncc1-c1ccc(N2Cc3c(nc4ccccc4c3O)C2c2ccc3c(c2)CCO3)nc1` (stereo unspecified) gave a Ki in data set [2] of 0.33 nM. For the same molecule, the Selectivity in data set [5] was above 15000; in [6], 2.6; in [7], above 15000; in data set [8], 10.3; in [10] it was above 15000; in data set [12] it was above 2500.

In the case of `CCCc1nn(C)c2c(=O)[nH]c(-c3cc(S(=O)(=O)N4CCN(C)CC4)ccc3OCC)nc12`, in [3], the 50% effective dose (ED50) is 5.1 µg/kg.

In data set [2], `CN1CC(=O)N2[C@H](c3ccc4c(c3)OCO4)c3[nH]c4ccccc4c3C[C@@H]2C1=O` gave a Ki of 5 nM. For the same molecule, the Selectivity in data set [4] was above 2000; in data set [5], above 2000; in data set [7] it was above 2000; in data set [8] it was 1000; in [10], above 2000.

In turn, `Oc1c2c(nc3ccccc13)C(c1ccc3c(c1)CCO3)N(c1ncc(-c3cccnc3)cn1)C2` (stereo unspecified) came in with a Ki in data set [2] of 0.36 nM. The Selectivity in data set [4] is above 2500; in data set [5], above 15000; in [6] it was 127; in data set [7], above 15000; in [8], 66.5; in data set [10], above 15000.

`Oc1c2c(nc3ccccc13)C(c1ccc3c(c1)CCO3)N(c1ccc(-n3ccnc3)cc1)C2` (stereo unspecified): affinity in [2] was put at a Ki of 0.51 nM. Further, the Selectivity in [4] is above 2500; in data set [5], above 15000; in [6] it was 499; in [7], above 15000; in data set [8], 1840; in data set [10], above 15000.

`Oc1c2c(nc3ccccc13)C(c1ccc3c(c1)CCO3)N(c1ncc(-c3ccncc3)cn1)C2` (stereo unspecified) gave a Ki in data set [2] of 0.22 nM. The Selectivity is above 2500 in data set [4]; above 15000 in data set [5]; 10.5 in data set [6]; above 15000 in data set [7]; 12.1 in data set [8]; above 15000 in data set [10].

In [2], `COc1ccc(-c2cnc(N3Cc4c(nc5ccccc5c4O)C3c3ccc4c(c3)CCO4)nc2)cc1` (stereo unspecified) registered a Ki of 0.52 nM.

`Oc1c2c(nc3ccccc13)[C@@H](c1ccc3c(c1)CCO3)N(c1ncc(-c3ccccn3)cn1)C2` came in with an inhibition constant (Ki) in data set [2] of 0.019 nM. Also, the ED50 in data set [3] stood at 8.03 µg/kg. In addition, the Selectivity is above 2500 in data set [4]; above 15000 in [5]; 99 in data set [6]; above 15000 in data set [7]; 67 in data set [8]; above 15000 in data set [10].

In the case of `Oc1c2c(nc3ccccc13)C(c1ccc3c(c1)CCO3)N(c1ncccn1)C2` (stereo unspecified), the bioavailability in data set [11] worked out at 12%. This molecule also displayed a pKa in data set [13] of 4.4. Also, the Selectivity is above 2500 in data set [4]; above 15000 in data set [5]; 755 in [6]; above 15000 in [7]; 310 in data set [8]; above 15000 in data set [10].

In turn, `Oc1c2c(nc3ccccc13)C(c1ccc3c(c1)CCO3)N(c1ccccn1)C2` (stereo unspecified) had a pka in [13] of 5. Moreover, the Selectivity is above 2500 in data set [4]; above 15000 in data set [5]; 219 in data set [6]; above 15000 in data set [7]; 237 in data set [8]; above 15000 in data set [10].

With `Cc1ncc(-c2cnc(N3Cc4c(nc5ccccc5c4O)C3c3ccc4c(c3)CCO4)nc2)n1C` (stereo unspecified), the Ki in data set [2] came to 0.24 nM. In addition, the bioavailability in data set [11] came to 0%. In addition, the Selectivity in [4] is above 2500; in data set [5], above 15000; in [6], 237; in data set [7], above 15000; in data set [8] it was 219; in data set [10] it was above 15000.

For the molecule `Oc1c2c(nc3ccccc13)C(c1ccc3c(c1)OCO3)N(c1ncc(-c3cccnc3)cn1)C2` (stereo unspecified), in data set [2], the affinity, expressed as Ki, was 0.29 nM. For the same molecule, the Selectivity in data set [4] was above 2500; in data set [5] it was above 15000; in [6] it was 9.3; in [7], above 15000; in data set [8], 7.6; in [10], above 15000.

`Oc1c2c(nc3ccccc13)C(c1ccc3c(c1)CCO3)N(c1ccc(-c3cncn3Cc3ccccc3)cn1)C2` (stereo unspecified) came in with a Ki in data set [2] of 0.17 nM. Further, the Selectivity in data set [4] is above 2500; in data set [5], 4560; in [6], 57.6; in data set [7], above 15000; in data set [8], 68.9; in data set [10], above 15000.

In turn, `CCN(CC)CCOc1ccc(-c2cnc(N3Cc4c(nc5ccccc5c4O)C3c3ccc4c(c3)CCO4)nc2)cc1` (stereo unspecified) showed a Ki in data set [2] of 0.53 nM.

Molecule `O=c1c2c([nH]c3ccccc13)C(c1ccc3c(c1)CCO3)N(c1ccccn1)C2` (stereo unspecified) came in with a Ki in data set [2] of 0.65 nM. The bioavailability in data set [14] and in [11] was 38% each time.

`Oc1c2c(nc3ccccc13)C(c1ccc3c(c1)CCO3)N(c1ncc(-c3ccccn3)cn1)C2` (stereo unspecified) gave a bioavailability in data set [11] of 31.3%. The Selectivity in data set [5], in data set [7] and in data set [10] was above 15000 each time. The molecule further gave a Pka in data set [15] of 9.24.

As to `Cc1ncc(-c2cnc(N3Cc4c(nc5ccccc5c4O)C3c3ccc4c(c3)CCO4)nc2)n1Cc1ccccc1` (stereo unspecified), the affinity in data set [2] corresponds to a Ki of 0.24 nM. The Selectivity in data set [4] was above 2500; in data set [5], above 15000; in [6], 366; in data set [7] it was above 15000; in [8], 359; in data set [10], above 15000.

For `Oc1c2c(nc3ccccc13)C(c1ccc3c(c1)OCO3)N(c1ccc(-n3ccnc3)cc1)C2` (stereo unspecified), the Selectivity is above 2500 in [4]; above 10300 in data set [5]; 20.1 in data set [6]; above 15000 in [7]; 13.2 in data set [8]; above 4870 in data set [10]. In data set [16], this molecule yielded an IC50 of 1.75 nM.

As for `Oc1c2c(nc3ccccc13)C(c1ccc3c(c1)CCO3)N(c1ncc(Br)cn1)C2` (stereo unspecified), the Selectivity in data set [4] is above 2500; in data set [5] it was above 15000; in [6] it was 35.7; in data set [7], above 15000; in [8], 39.2; in data set [10], above 15000. Half-maximal inhibition in data set [16] (IC50) was put at 1.9 nM.
